E-selectin induc = induces E-selectin expression in human endothelial cells; P16581; HUVEC E-selectin immunofluorescence imaging; normalized: neutral wells 0, TNF-alpha wells 100; activation, % at 7.58 µM; 0.37% of 260,000 active; AID 686992;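 active = mean E-selectin-positive cell signal at least 10% of the positive control, reached in at least 60% of replicates, without over 20% cell loss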
Target sequence (P16581 whole entry, looked up): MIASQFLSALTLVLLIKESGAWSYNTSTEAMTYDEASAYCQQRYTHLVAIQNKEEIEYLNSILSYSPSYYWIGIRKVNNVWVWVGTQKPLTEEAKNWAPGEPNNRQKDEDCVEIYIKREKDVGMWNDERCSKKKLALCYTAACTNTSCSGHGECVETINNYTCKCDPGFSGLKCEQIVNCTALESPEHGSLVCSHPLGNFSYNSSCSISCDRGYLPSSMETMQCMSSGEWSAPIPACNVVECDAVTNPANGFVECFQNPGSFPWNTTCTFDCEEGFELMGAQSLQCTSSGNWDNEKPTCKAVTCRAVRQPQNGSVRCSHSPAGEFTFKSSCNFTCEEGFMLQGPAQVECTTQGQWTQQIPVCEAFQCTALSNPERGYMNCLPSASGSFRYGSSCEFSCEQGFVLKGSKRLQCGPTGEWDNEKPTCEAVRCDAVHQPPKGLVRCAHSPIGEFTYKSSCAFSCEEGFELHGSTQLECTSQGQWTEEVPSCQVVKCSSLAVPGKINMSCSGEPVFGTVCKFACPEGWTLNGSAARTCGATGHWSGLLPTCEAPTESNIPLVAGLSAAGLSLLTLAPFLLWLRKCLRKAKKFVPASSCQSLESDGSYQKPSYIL
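assay system = HUVEC, human umbilical vein endothelial cells | input = 3,000 HUVEC seeded per well | medium = EGM-2 growth medium on 0.1% gelatin-coated wells | dosing = one compound dose added by pin transfer | signal = immunofluorescence imaging | read-out basis = % PE-positive cells | control set = TNF-alpha, DMSO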
DENV2 CPE rescue = protects cells from dengue virus 2 cytopathic effect | CPE inhibition, % at 9.99 µM | 1.7% of 350,000 active | DENV2-infected cells, cytopathic effect rescue, plate reader; in the data active = CPE inhibition above about 20%, passing the limit was not always enough; tested in BHK-21 cells;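 note: 0% = median of neutral control wells and 100% = median of positive control wells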
SIRT5 inh = inhibitors of human sirtuin-5 desuccinylase; Q9NXA8; Purified SirT5, succinyl-peptide AMC, trypsin-coupled fluorescence; inhibition, % at 15 µM; 1.1% of 330,000 active; in the data active = inhibition above about 15%
The depositor's hits bear a star; ? = inconclusive; nt = not tested or not shown; ! = a repeat was not active. Compounds with a hit are over-represented: about 2.8% of the library has one in this group of screens.

SMILES	E-selectin induc	DENV2 CPE rescue	SIRT5 inh
C=C(C)C(=O)N1CC2(CC(c3cccc(NC(=O)COc4ccc(Cl)cc4)c3)=NO2)C[C@@H]1C(N)=O (some centres undefined)	0	34*	-1
COc1ccccc1N1CCN(C(=O)c2ccco2)CC1	35*	?	-4
CCn1cc(C(=O)O)c(=O)c2cnc(N3CCN(C(=S)Nc4ccc(F)cc4)CC3)nc21	9	0	-1
Cc1ccccc1S(=O)(=O)N1CCCCN2[C@@H](CO)[C@@H](c3ccc(-c4ccccc4)cc3)[C@@H]2C1	nt	-7	-1
O=C(C[C@H]1CC[C@@H](NC(=O)C2CC2)[C@@H](CO)O1)NCCCN1CCOCC1	0	5	-1
CO[C@H]1CN(C)C(=O)c2cc(NC(C)=O)ccc2OC[C@@H](C)N(Cc2ccccc2F)C[C@H]1C	0	19	2
COc1cc(/C=N/NC(=O)c2cc(-c3ccco3)nc3ccccc23)cc(OC)c1O	0	31*	1
O=S(=O)(c1ccccc1F)N1CCCCN2[C@H](CO)[C@H](c3ccc(-c4ccccc4)cc3)[C@H]2C1	0	34*	3
CCCNC(=O)C[C@@H]1C[C@@H]2c3cc(NC(=O)CC4CC4)ccc3O[C@@H]2[C@@H](CO)O1	1	4	2
CCC(=O)N1CC2(CCN(Cc3ccc(Cl)cc3)CC2)c2c([nH]c3cc(OC)ccc23)[C@@H]1CO	0	-9	nt
C[C@H]1CN([C@@H](C)CO)S(=O)(=O)c2ccc(C#CC(C)(C)O)cc2O[C@H]1CN(C)C(=O)CC1CC1	0	-5	-4
COc1ccc2c3c([nH]c2c1)[C@@H](CO)N(Cc1cccnc1)CC31CN(C(=O)CN(C)C)C1	0	-8	-1
C[C@@H]1CCCCO[C@H](CN(C)S(=O)(=O)c2ccc(F)cc2)[C@@H](C)CN([C@H](C)CO)C(=O)c2cc(NC(=O)Nc3cccc4ccccc34)ccc2O1	0	26*	2
CC(C)c1ccccc1OCCCN1CCCC1	nt	16	0
Cc1ccc(CNC(=O)CSc2nc3ccccc3c(=O)n2CC2CCCO2)cc1 (centres undefined)	1	-5	-5
C[C@H]1CN([C@@H](C)CO)C(=O)c2cccc(NC(=O)Nc3ccc(C(F)(F)F)cc3)c2O[C@@H]1CN(C)C(=O)Nc1ccc2c(c1)OCO2	0	-17	nt
COc1ccccc1Cc1c(-c2ccc(Cl)cc2)nc2c(C)cc(Br)cn12	nt	-6	0
CO[C@H]1CN(C)C(=O)c2cc(NC(C)=O)ccc2OC[C@@H](C)N(Cc2ccccn2)C[C@H]1C	0	-9	-2
Oc1c(N=NC(=S)Nc2ccccc2F)c2ccccc2n1Cc1ccccc1	nt	-1	12
CC#CCN1C(=O)N[C@@H](c2ccccc2)C(C(=O)OC)=C1C	0	33*	0
COCCNC(=O)/C(C#N)=C/c1cc(C)n(-c2ccc(C)cc2)c1C	nt	-6	5
CCC(C)[C@H]1CNC(=S)N1CCc1cc(C(F)(F)F)cc(C(F)(F)F)c1 (some centres undefined)	0	81*	nt
CCC(=O)N1[C@@H]2c3cccc(=O)n3C[C@@H]2[C@@H](CO)[C@@H]1C(=O)NCc1ccc(F)cc1	0	0	0
C[C@H]1CCCCO[C@H](CN(C)Cc2ccc3c(c2)OCO3)[C@@H](C)CN([C@@H](C)CO)C(=O)c2cc(NS(=O)(=O)c3ccc(Cl)cc3)ccc2O1	nt	3	4
COc1ccc(NS(=O)(=O)c2ccc(Cl)s2)cn1	13	-3	2
O=C1CN(Cc2ccccc2)C[C@@H]2[C@H](c3ccc(-c4ccccc4)cc3)[C@H](CO)N12	0	1	22*
O=C1C=CC(=O)c2c(O)c(CO)c(CO)c(O)c21	nt	-12	15*
Cc1ccc(S(=O)(=O)Nc2ccc3c(c2)C(=O)N([C@@H](C)CO)C[C@@H](C)[C@H](CN(C)C(=O)Nc2ccc4c(c2)OCO4)O3)cc1	0	nt	nt
COc1ccc(CCn2c(=O)c3cccnc3n(Cc3cccc([N+](=O)[O-])c3)c2=O)cc1OC	27*	2	0
